Screening results deposited in PubChem by Johns Hopkins Ion Channel Center.
Most compounds without a hit are left out; they make up all but 3.5% or so of the library.
MrgX1 agonist = activates human MrgX1 receptor signaling; Q96LB2; MrgX1-HEK293 cells, Fluo-4 calcium fluorescence, agonist mode; active compounds read high; B-score at 10 µM; 310,000 tested, 0.44% active; AID 588627;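 active = calcium response B-score plate-corrected fluorescence ratio at least 3 library SD, with starting fluorescence B-score inside 5 SD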
Target sequence (Q96LB2 whole entry, looked up): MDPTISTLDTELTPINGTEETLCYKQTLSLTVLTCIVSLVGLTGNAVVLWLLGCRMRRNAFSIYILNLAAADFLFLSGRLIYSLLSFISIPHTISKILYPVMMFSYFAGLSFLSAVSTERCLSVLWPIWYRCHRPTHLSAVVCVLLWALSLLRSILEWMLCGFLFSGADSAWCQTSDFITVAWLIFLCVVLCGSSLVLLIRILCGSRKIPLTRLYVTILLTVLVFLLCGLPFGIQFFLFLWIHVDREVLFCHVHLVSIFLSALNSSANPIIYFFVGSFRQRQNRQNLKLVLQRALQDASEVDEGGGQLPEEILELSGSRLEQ
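Assay system: MrgX1-expressing HEK293 cells / Amount: fifteen thousand cells per well / Doses: test compound in the initial addition of three / Timing: cells plated overnight, dye loaded 0.5 h 37 °C, 0.5 h room temperature / Technique: kinetic calcium dye fluorescence, Fluo-4 NW / Control set: positive and negative controls per plate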
RGS4 act = potentiators or activators of RGS4. B-score at 10 µM. 310,000 tested, 0.92% active. HEK293 M3R/inducible RGS4, carbachol calcium flux Fluo4; active compounds read low;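 active = B-score of the integrated calcium signal more than 4 SD below the library mean, with starting fluorescence not abnormally high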;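 also: negative B-score means reduced calcium response which marks RGS4 activation or potentiation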
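Reagent: ECmax carbachol challenge; Test system: M3R-expressing HEK293 line, RGS4 induced by doxycycline; Schedule: overnight RGS4 induction, 30 min dye load 37 °C, 20 min compound RT; Detection: calcium dye Fluo4 fluorescence; Read-out: Agonist-evoked peak-minus-minimum fluorescence over baseline, integrated ratio, B score.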
MrgX1 PAM = allosterically activates human MrgX1 receptor signaling; Q96LB2; MrgX1-HEK293, Fluo-4 calcium flux, FDSS; active compounds read high; B-score at 10 µM; 310,000 tested, 0.63% active; AID 588675;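 active = plate-corrected calcium response at least 3 library SD above typical, normal starting fluorescence, not activating the receptor alone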;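 also: compound read alongside a low EC10 to EC30 dose of BAM8-22 agonist; peak minus trough fluorescence over baseline measured at the second addition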
MrgX1 antag = antagonists of human MrgX1 receptor | Q96LB2 | MRGX1-HEK293 calcium flux, Fluo-4, BAM8-22 antagonism; active compounds read low | B-score at 10 µM | 310,000 tested, 1.3% active;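 active = calcium-response B-score plate-corrected more than 3 library SD below zero, starting fluorescence within 5 deviations, no agonist response on first addition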;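 also: peak minus trough fluorescence over baseline after final BAM8-22 challenge near maximal dose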
RGS4 inh = human RGS4 inhibition; HEK293 M3R/RGS4 inducible, Fluo-4 calcium flux; active compounds read high; triggered by carbachol at its EC20; B-score at 10 µM; 310,000 tested, 0.45% active; AID 463165;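 active = B-score, a plate-corrected calcium signal, over three deviations above library mean, with baseline fluorescence within five deviations of library mean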;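 also: RGS4 expression induced by doxycycline in cells with stable M3 receptor; B-score is computed from the integrated fluorescence ratio over baseline after carbachol; higher B-score means a larger calcium signal and so more RGS4 inhibition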
Target sequence (P49798 whole entry, looked up): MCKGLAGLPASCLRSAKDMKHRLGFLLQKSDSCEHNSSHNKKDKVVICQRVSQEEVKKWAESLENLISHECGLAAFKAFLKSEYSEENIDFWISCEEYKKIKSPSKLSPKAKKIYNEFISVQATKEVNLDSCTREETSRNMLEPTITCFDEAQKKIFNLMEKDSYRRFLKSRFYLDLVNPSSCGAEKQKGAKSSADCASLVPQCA
MrgX1 antag conf = human MrgX1 receptor antagonism, re-confirmation screen; shares compounds with MrgX1 antag; MrgX1-HEK293, BAM8-22 calcium flux, Fluo-4; active compounds read low; remaining BAM8-22 calcium response % of control (active compounds read low), % at 10 µM; 2,300 tested, 19% active; AID 602420;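 active = remaining agonist calcium response no higher than 100% minus 3 SD of agonist-only control wells, with starting fluorescence near control levels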;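 also: agonist BAM8-22 given at a near maximal EC90 to ECmax level; peak minus minimum fluorescence divided by baseline after agonist addition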
HEK293 Ca flux = activity in parental HEK293 cells lacking MrgX1. shares compounds with MrgX1 antag. fluorescence ratio F(max-min)/F0 at 10 µM. Fluo-4 calcium fluorescence, FDSS. 4,000 tested, 2% active;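 active = duplicate-averaged calcium fluorescence ratio at least three times the standard deviation of buffer wells, a nonspecific response in parental cells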
HEK293 Ca counter = counter-screen for MrgX1 allosteric activators: effect in parental HEK293 cells. shares compounds with MrgX1 antag. parental HEK293 calcium flux, Fluo-4 fluorescence ratio; active compounds read high. fluorescence ratio F(max-min)/F0 at 10 µM. 4,000 tested, 0.4% active;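 active = calcium fluorescence ratio, averaged over duplicates, at least 3 SD of the buffer-well ratio, meaning a nonspecific response in receptor-free cells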;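 also: untransfected parental HEK293 lacking MrgX1 used as counterscreen for MrgX1 allosteric activators; fluorescence change taken during the second addition on a kinetic imager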
HEK293 Ca cntr2 = MrgX1 activator counter-screen hit in parental HEK293 cells. shares compounds with MrgX1 antag. Fluo-4 calcium fluorescence (FDSS); active compounds read high. fluorescence ratio F(max-min)/F0 at 10 µM. 4,000 tested, 8.7% active;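 active = calcium fluorescence ratio at least three times the spread of buffer wells, meaning a non-specific response in parental cells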
Numbers stand for hits; i = inactive; nt = not tested or not shown.

SMILES | MrgX1 agonist | RGS4 act | MrgX1 PAM | MrgX1 antag | RGS4 inh | MrgX1 antag conf | HEK293 Ca flux | HEK293 Ca counter | HEK293 Ca cntr2
Cc1ccc(C(C(=O)NC2CCCCC2)N2CCCC2)cc1 (stereo not drawn) | i | i | i | i | i | nt | nt | nt | nt
CC(C)OCCCNc1ncnc2c1[nH]c1ccccc12 | i | i | i | -8.4 | i | 52% | i | i | i
CCOC(=O)CSCc1csc(CC(=O)Nc2ccccc2C)n1 | i | i | i | i | i | nt | nt | nt | nt
CCOc1ccc(NC(=O)C2C3C=CC4(O3)C2C(=O)N(Cc2cccnc2)C4C(=O)NC2CCCCC2)cc1 (stereo not drawn) | i | i | i | i | i | nt | nt | nt | nt
COc1ccc(CCNc2ncnc3c2oc2ccccc23)cc1OC | i | i | i | -4.63 | i | 42.9% | i | i | i
CCOC(=O)C[C@H]1c2cc(F)ccc2S(=O)(=O)N1C1CCCCC1 | i | i | i | -6.4 | i | i | i | i | i
COc1ccc(OC)c(NC(=O)CN(Cc2ccccc2)S(C)(=O)=O)c1 | i | i | i | -9.1 | i | i | i | i | i
O=C1c2ccccc2C(=O)N1CC(O)CN1CCOCC1 (stereo not drawn) | i | i | i | -5.2 | i | i | i | i | i
Cc1c(-c2ccc(F)cc2)nc(N)c(C#N)c1-c1ccco1 | i | i | i | i | i | nt | nt | nt | nt
CC1CCCCC1NC(=S)NC(=O)c1sc2ccccc2c1Cl (stereo not drawn) | i | i | i | i | i | nt | nt | nt | nt
Cc1cccc(C)c1NC(=O)CCS(=O)(=O)c1ccc(Br)cc1 | i | i | i | i | i | nt | nt | nt | nt
CCn1c(SCC(=O)c2ccc3c(c2)OCCO3)nnc1C(C)C | i | nt | i | -4.65 | nt | i | i | i | i
c1ccc2[nH]c(CN3CCN(c4ncnc5c4oc4ccccc45)CC3)nc2c1 | i | nt | i | -6.4 | nt | i | i | i | i
CCCCOc1ccc(C(=O)N2CCC(C)CC2)cc1 | i | i | i | i | i | nt | nt | nt | nt
CC(=O)N1CCN(c2ccc(NC(=O)COc3ccc(Cl)cc3Cl)cc2)CC1 | i | i | i | -7 | i | 85% | i | i | i
Cc1c(C(=O)N2CCN(c3ncccn3)CC2)sc2nc3n(c(=O)c12)CCCC3 | i | i | i | -7.4 | i | i | i | i | i
Cc1ccc(C(=O)OCC(=O)NC2CCCC2)cc1 | i | i | i | i | i | nt | nt | nt | nt
Cc1ccc(-c2nnc(CSc3nnc(C)s3)o2)cc1 | i | i | i | -5.9 | i | i | i | i | i
Cc1ccccc1N(CC(=O)Nc1ccc(S(=O)(=O)N2CCOCC2)cc1)S(C)(=O)=O | i | i | i | i | i | nt | nt | nt | nt
Fc1ccc(NC(=S)NCCc2ccc(Cl)cc2)cc1 | i | i | i | i | i | nt | nt | nt | nt
CCc1ccc(S(=O)(=O)/N=C2\C=C(Nc3ccc(C(=O)O)cc3)C(=O)c3ccccc32)cc1 | i | i | i | -7.7 | i | 85% | i | i | i
COc1ccccc1NC(=O)c1nn(C)cc1Br | i | nt | i | -7.6 | nt | i | i | i | i
CC(C)[C@@H](C(=O)OCC(=O)Nc1ccc2c(c1)OCO2)N1C(=O)c2ccccc2C1=O | i | i | i | -5.3 | i | i | i | i | i
O=C(NCC1CCN(Cc2cccc(Cl)c2)CC1)Nc1ccccc1Cl | i | i | i | -5.65 | i | i | i | i | i
COc1ccccc1C(=O)NCC(=O)OCC(=O)c1ccc2c(c1)-c1ccccc1C2 | i | i | i | i | i | nt | nt | nt | nt
O=C(c1ccc(S(=O)(=O)Nc2ccccc2F)cc1)N1CCN(c2ccccc2O)CC1 | i | i | i | i | i | nt | nt | nt | nt
CC1CCCCN1C(=O)CSc1nnc(-c2ccco2)n1CC1CCCO1 (stereo not drawn) | i | i | i | -7 | i | i | i | i | i
CCN(C(=O)c1ccc(S(=O)(=O)N2CCC(C)CC2)cc1)C1CCS(=O)(=O)C1 (stereo not drawn) | i | i | i | -4.6 | i | i | i | i | i
NC(=O)c1ccsc1NC(=O)CCS(=O)(=O)c1ccc(F)cc1 | i | i | i | -5.9 | i | 80% | i | i | i
